Data set [1] concerns five pathogenic bacterial strains, including three Gram‐positive and two Gram‐negative strains. The data set can be described thus: Antimicrobial assay. The data set is classed as cell-based. The conditions noted are these: read-out: MIC against all pathogenic bacterial strains tested. The procedure, abridged:
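Broth microdilution MIC of a recombinant test peptide (RP-HPLC purified, >95%). E. coli ATCC 12014, S. aureus ATCC 25923, P. acnes ATCC 6919, P. gingivalis ATCC 33277 and S. mutans ATCC 25175 were grown overnight at 37°C in LB or BHI and diluted in the same medium. Serial peptide dilutions were mixed 1:1 with bacteria (final 5 × 10^4 CFU/mL) and incubated 37°C, 24 h. Ampicillin and magainin-2 were positive controls. Three independent repeats, mean ± SD.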

For data set [2], the system named is Staphylococcus aureus strain. Format: cell-based. The settings on record: aqueous peptide solution (10 μg/mL) heated at 100°C for 60 min, cooled 30 min.
For another data set, the system named is Staphylococcus aureus. Format: cell-based. The conditions noted are these: S. aureus; LB at pH 3.7–8.7.
Data set [3] in a line: Degradation assay with resting cell suspensions. Format: in vitro ADME. The conditions noted are these: resting cell suspension of Staphylococcus aureus ATCC 25923, pH 7. The procedure, abridged:
(§1)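 Resting-cell peptidase assay. Mid-exponential cultures (OD600 = 0.5) were pelleted at 10,000 g, 15 min, 4°C, washed twice and resuspended 20-fold concentrated in 10 mmol/L phosphate buffer, pH 7.0. Test peptide solution (400 μg/mL) was mixed 1:1 with cells (final 10^8 CFU/mL) and incubated at 37°C, sampled at 30 and 60 min (also 4 h for L. plantarum). Read-out was RP-HPLC peptide remaining versus a no-bacteria control; fragments were identified by LC-MS/MS.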

Data set [4] in a line: Degradation assay with resting cell suspensions. Format: in vitro ADME, Lactobacillus plantarum subsp. plantarum. The settings on record: pH 7. In short, it runs like this: as §1

SMILES strings stand for the structures. ≈ marks a conversion by molar mass, not a printed value. Where a SMILES comes first, the peptide text is derived from it. The star is where a group is joined. hSer(lactone) = O=C1OCC[C@@H]1N*

The values below come from paper PMC7379261 (Journal of Peptide Science, 2020).

With `CC1(C)S[C@@H]2[C@H](NC(=O)[C@H](N)c3ccccc3)C(=O)N2[C@H]1C(=O)O` [Ampicillin, ampicillin], the MIC (usually the lowest concentration that inhibits growth of the organism) in data set [1] fell in the range of 5 to 7.5 µg/mL (≈ 14.3 to 21.5 µM).
In the case of `CC[C@H](C)[C@H](NC(=O)[C@H](Cc1c[nH]c2ccccc12)NC(=O)[C@H](CCC(=O)O)NC(=O)[C@H](CCCCN)NC(=O)[C@@H](NC(=O)[C@H](CCCCN)NC(=O)[C@@H](N)CC(N)=O)C(C)C)C(=O)N[C@@H](CCCCN)C(=O)N[C@@H](Cc1ccc(O)cc1)C(=O)N[C@@H](CC(C)C)C(=O)N[C@@H](CCCCN)C(=O)N[C@@H](CO)C(=O)N[C@@H](CC(C)C)C(=O)N[C@@H](Cc1ccccc1)C(=O)N[C@@H](CO)C(=O)N[C@H]1CCOC1=O` [LPcin‐YK3] (H-NKVKEWIKYLKSLFS-{hSer(lactone)}), in data set [2], the “MIC against S. aureus strain under the conditions of heat treatment” value stood at 0.62 µg/mL. In addition, the “MIC within the limits of pH (3.7–8.7) solutions” value with Staphylococcus aureus amounted to 0.62 μg/mL. The metabolised at 1 h, 200 μg/mL is 10.8% in data set [3] and roughly 79.3% in data set [4].
